Results of several laboratories.
Protocols differ between the studies behind these lines.
Target: Serine/threonine-protein kinase TBK1 (TBK1, Homo sapiens, UniProt Q9UHD2)
Residues used in one study (Q9UHD2 1-729): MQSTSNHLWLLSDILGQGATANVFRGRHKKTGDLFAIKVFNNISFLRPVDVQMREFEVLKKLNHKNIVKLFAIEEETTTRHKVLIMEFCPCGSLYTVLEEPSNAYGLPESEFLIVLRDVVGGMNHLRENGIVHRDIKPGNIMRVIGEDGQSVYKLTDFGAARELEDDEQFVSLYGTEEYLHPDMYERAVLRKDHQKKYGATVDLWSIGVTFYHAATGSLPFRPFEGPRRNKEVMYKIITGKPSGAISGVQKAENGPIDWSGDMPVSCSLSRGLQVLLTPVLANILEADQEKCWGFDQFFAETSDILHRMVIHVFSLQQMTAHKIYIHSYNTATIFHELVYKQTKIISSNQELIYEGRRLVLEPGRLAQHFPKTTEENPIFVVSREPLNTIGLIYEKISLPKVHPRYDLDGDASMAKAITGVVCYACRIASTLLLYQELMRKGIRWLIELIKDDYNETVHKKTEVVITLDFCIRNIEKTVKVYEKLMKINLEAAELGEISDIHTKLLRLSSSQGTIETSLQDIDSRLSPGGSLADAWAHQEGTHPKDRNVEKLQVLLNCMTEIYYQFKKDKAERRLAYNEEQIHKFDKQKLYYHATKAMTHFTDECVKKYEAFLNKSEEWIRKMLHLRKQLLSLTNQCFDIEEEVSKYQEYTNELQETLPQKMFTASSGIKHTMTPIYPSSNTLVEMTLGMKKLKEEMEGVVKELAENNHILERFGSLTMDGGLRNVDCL

SMILES | read-out | technique | concentration | remaining binding [%]
COc1ccc2c(c1)O[C@H](c1ccc(OC)c(OC)c1)C[C@@H]2NC(=O)C1(c2ccc3c(c2)OC(F)(F)O3)CC1 | cell-free assay | competition with immobilised ligand | 1 µM | 99
Cc1cnc(Nc2ccc(C(=O)N3CCC(N4CCCC4)CC3)cc2)nc1-c1cc2ccccc2s1 | binding | competition with immobilised ligand | 1 µM | 4.5
c1cncc(-c2cccc(Nc3nccc(NC4CCCCC4)n3)c2)c1 | binding | competition with immobilised ligand | 10 µM | 62
CN(CCCC(F)(F)F)c1nccc(-c2cnn3ncccc23)n1 | binding | – | 1 µM | 91
O=c1nc(-c2ccccn2)sc2ccccc12 | binding | competition with immobilised ligand | 1 µM | 91
C[C@@H]1CCN(c2nccc(-c3cnn4ncccc34)n2)C1 | binding | – | 1 µM | 63
COc1cccc(CNC(=O)c2nc3scc(COCc4ccc(C(=O)O)cc4)c3c(=O)[nH]2)c1 | cell-free assay | competition with immobilised ligand | 1 µM | 94
CN(c1nccc(-c2cnn3ncccc23)n1)C1CC1 | binding | – | 1 µM | 100
O=C(Nc1c[nH]nc1C(=O)NC1CCNCC1)c1cc(F)cc(F)c1 | binding | competition with immobilised ligand | 1 µM | 100
CS(=O)(=O)N1CCCC(NC(=O)[C@H](CCC2CCCCC2)NC(=O)c2ccc(CNC(=O)c3cnc4ccccn34)cc2)C1 (stereo partly drawn) | cell-free assay | competition with immobilised ligand | 0.1 µM | 75
N[C@H]1CCN(c2nccc(-c3cnn4ncccc34)n2)C1 | binding | – | 1 µM | 100
O=C(NCCCN1CCOCC1)c1ccc(Nc2ncc(Cl)c(-c3ccc(Cl)s3)n2)cc1 | binding | competition with immobilised ligand | 1 µM | 23
O=C(NC[C@@H]1[C@H]2CN(C(=O)OCc3cc(C(F)(F)F)cc(C(F)(F)F)c3)C[C@@H]12)c1ccc2[nH]nnc2c1 | cell-free assay | competition with immobilised ligand | 1 µM | 100
c1cnn2ncc(-c3ccnc(N4CCC45COC5)n3)c2c1 | binding | – | 1 µM | 41
C[C@@H](c1ccc(-n2cnc3c(N)ncnc32)cc1)N1CCc2nn(C)c(Cc3ccccc3)c2C1=O | binding | competition with immobilised ligand | 0.1 µM | 98
CCN1CCN(Cc2ccc(C(=O)Nc3ccc(C)c(Oc4ccc5c(c4)CC(=O)N5)c3)cc2C(F)(F)F)CC1 | binding | competition with immobilised ligand | 1 µM | 50
COc1ccnn2ncc(-c3ccnc(N(C)C)n3)c12 | binding | – | 1 µM | 68
COc1cnc(Nc2cccc(S(N)(=O)=O)c2)nc1N1CCN(c2ccccc2)CC1 | binding | competition with immobilised ligand | 1 µM | 61
O=C(c1ccc(Nc2ncc(Cl)c(-c3ccc(Cl)s3)n2)cc1)N1CCC(N2CCCC2)CC1 | binding | competition with immobilised ligand | 1 µM | 0
CC1=C(C#N)C(c2ccc3c(c2)c(NC(=O)c2ccccc2C)nn3C)C(C#N)=C(C)N1 | cell-free assay | competition with immobilised ligand | 1 µM | 69
COc1ncc2cc3ccccc3nc2c1C#N | cell-free assay | competition with immobilised ligand | 5 µM | 98
